Source: ChEMBL document CHEMBL1926565, “Synthesis, antiproliferative activities and telomerase inhibition evaluation of novel asymmetrical 1,2-disubstituted amidoanthraquinone derivatives” (Eur J Med Chem, 2012)
Calls of active or inactive are those of the source. The calls are words filed in the database; no cut-off is given here.

Key:
SK-MEL-28 = test: Cytotoxicity against human SK-MEL-28 cells assessed as cellular growth at 10 uM; assay type: functional
Summary of the method: (§1)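 Single-dose screen run by the NCI across its 60-human-tumour-cell-line panel; growth recorded for each cell line.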

786-0 = test: Cytotoxicity against human 786-0 cells assessed as cellular growth at 10 uM; assay type: functional; summary of the method: as §1
A498 [1] = test: Cytotoxicity against human A498 cells assessed as cellular growth at 10 uM; assay type: functional; summary of the method: as §1
SN12C [2] = test: Cytotoxicity against human SN12C cells assessed as cellular growth at 10 uM; assay type: functional
TK-10 [3] = test: Cytotoxicity against human TK10 cells assessed as cellular growth at 10 uM; assay type: functional
PC-3 = test: Cytotoxicity against human PC3 cells assessed as cellular growth at 10 uM; assay type: functional; summary of the method: as §1
BT-549 = test: Cytotoxicity against human BT549 cells assessed as cellular growth at 10 uM; assay type: functional; summary of the method: as §1
T47D [4] = test: Cytotoxicity against human T47D cells assessed as cellular growth at 10 uM; assay type: functional
SR = test: Anticancer activity against human SR cells; assay type: functional
Summary of the method: (§2)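 NCI 60-human-tumour-cell-line panel. Selected analogues were first run at one dose, then some were carried into multi-dose testing. GI50 (50% growth inhibition), TGI (total growth inhibition) and LC50 (50% cell kill) were read as values interpolated where the dose–response curves cross these levels.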

K562 [5] = test: Anticancer activity against human K562 cells; assay type: functional; summary of the method: as §2
RPMI-8226 = test: Anticancer activity against human RPMI8226 cells; assay type: functional; summary of the method: as §2
EKVX = test: Anticancer activity against human EKVX cells; assay type: functional; summary of the method: as §2
HOP-62 = test: Anticancer activity against human HOP62 cells; assay type: functional; summary of the method: as §2
HOP-92 = test: Anticancer activity against human HOP92 cells; assay type: functional; summary of the method: as §2
NCI-H226 = test: Anticancer activity against human NCI-H226 cells; assay type: functional; summary of the method: as §2
NCI-H23 = test: Anticancer activity against human NCI-H23 cells; assay type: functional; summary of the method: as §2
NCI-H460 = test: Anticancer activity against human NCI-H460 cells; assay type: functional; summary of the method: as §2
NCI-H522 [6] = test: Anticancer activity against human NCI-H522 cells; assay type: functional; summary of the method: as §2
A549 = test: Anticancer activity against human A549 cells; assay type: functional; summary of the method: as §2
COLO 205 = test: Anticancer activity against human COLO205 cells; assay type: functional; summary of the method: as §2
HCC 2998 = test: Anticancer activity against human HCC2998 cells; assay type: functional; summary of the method: as §2
HCT-15 = test: Anticancer activity against human HCT15 cells; assay type: functional; summary of the method: as §2
HT-29 [7] = test: Anticancer activity against human HT-29 cells; assay type: functional; summary of the method: as §2
KM12 = test: Anticancer activity against human KM12 cells; assay type: functional; summary of the method: as §2
SW-620 = test: Anticancer activity against human SW620 cells; assay type: functional
SF-268 [8] = test: Anticancer activity against human SF268 cells; assay type: functional; summary of the method: as §2
SK-MEL-2 [9] = test: Anticancer activity against human SK-MEL-2 cells; assay type: functional; summary of the method: as §2
SK-MEL-5 = test: Anticancer activity against human SK-MEL-5 cells; assay type: functional; summary of the method: as §2
IGROV-1 = test: Anticancer activity against human IGROV1 cells; assay type: functional; summary of the method: as §2
OVCAR-8 = test: Anticancer activity against human OVCAR8 cells; assay type: functional; summary of the method: as §2
NCI/ADR-RES = test: Anticancer activity against human NCI/ADR-RES cells; assay type: functional; summary of the method: as §2
SK-OV-3 = test: Anticancer activity against human SKOV3 cells; assay type: functional; summary of the method: as §2
A498 [10] = test: Anticancer activity against human A498 cells; assay type: functional; summary of the method: as §2
SN12C [11] = test: Anticancer activity against human SN12C cells; assay type: functional; summary of the method: as §2
TK-10 [12] = test: Anticancer activity against human TK10 cells; assay type: functional
UO-31 = test: Anticancer activity against human UO31 cells; assay type: functional
MCF7 = test: Anticancer activity against human MCF7 cells; assay type: functional; summary of the method: as §2
MDA-MB-231 = test: Anticancer activity against human MDA-MB-231 cells; assay type: functional; summary of the method: as §2
T47D [13] = test: Anticancer activity against human T47D cells; assay type: functional
[14] = target: Telomerase reverse transcriptase (Homo sapiens) (UniProt O14746); test: Inhibition of telomerase activity in human H1299 cell free extract at 10 uM by modified TRAP assay
Sequence of Telomerase reverse transcriptase (Homo sapiens) (O14746 whole entry): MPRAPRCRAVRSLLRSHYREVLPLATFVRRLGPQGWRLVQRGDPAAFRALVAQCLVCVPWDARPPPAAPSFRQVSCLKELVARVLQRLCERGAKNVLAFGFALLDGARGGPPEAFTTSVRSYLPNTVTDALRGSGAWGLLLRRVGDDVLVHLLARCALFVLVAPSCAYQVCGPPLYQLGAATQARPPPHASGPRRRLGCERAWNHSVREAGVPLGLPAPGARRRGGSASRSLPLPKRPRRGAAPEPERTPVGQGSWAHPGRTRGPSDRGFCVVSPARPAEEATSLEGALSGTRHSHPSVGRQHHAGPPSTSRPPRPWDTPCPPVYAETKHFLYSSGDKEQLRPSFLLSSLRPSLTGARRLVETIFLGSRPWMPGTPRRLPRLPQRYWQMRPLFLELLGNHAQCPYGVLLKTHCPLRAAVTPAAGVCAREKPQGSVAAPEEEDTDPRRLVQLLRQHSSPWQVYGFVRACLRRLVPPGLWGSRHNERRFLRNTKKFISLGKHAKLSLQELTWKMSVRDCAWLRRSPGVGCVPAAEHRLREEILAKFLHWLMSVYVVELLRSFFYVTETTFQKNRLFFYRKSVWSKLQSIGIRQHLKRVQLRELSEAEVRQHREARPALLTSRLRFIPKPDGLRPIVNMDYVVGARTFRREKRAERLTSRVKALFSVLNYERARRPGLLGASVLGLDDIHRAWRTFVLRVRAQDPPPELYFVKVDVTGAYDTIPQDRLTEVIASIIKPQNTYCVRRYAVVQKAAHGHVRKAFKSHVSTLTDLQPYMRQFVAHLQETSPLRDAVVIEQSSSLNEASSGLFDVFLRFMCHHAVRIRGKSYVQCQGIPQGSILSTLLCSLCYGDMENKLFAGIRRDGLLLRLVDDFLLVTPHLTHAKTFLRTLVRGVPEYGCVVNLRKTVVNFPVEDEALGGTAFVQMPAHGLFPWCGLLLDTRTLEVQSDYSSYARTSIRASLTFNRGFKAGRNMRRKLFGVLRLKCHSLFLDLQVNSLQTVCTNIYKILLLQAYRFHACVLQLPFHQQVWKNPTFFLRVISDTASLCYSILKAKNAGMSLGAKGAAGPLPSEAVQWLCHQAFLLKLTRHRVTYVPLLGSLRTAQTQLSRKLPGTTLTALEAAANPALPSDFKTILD
Summary of the method: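 TRAP assay using total cell lysate from H1299 lung cancer cells as the telomerase source, with protein measured against BSA standards. Compounds tested at 10 µM. Controls were lysate without inhibitor (positive) and RNase A-treated extract without inhibitor (negative).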

MOLT-4 = test: Cytotoxicity against human MOLT4 cells assessed as cellular growth at 10 uM; assay type: functional; summary of the method: as §1
K562 [15] = test: Cytotoxicity against human K562 cells assessed as cellular growth at 10 uM; assay type: functional; summary of the method: as §1
NCI-H522 [16] = test: Cytotoxicity against human NCI-H522 cells assessed as cellular growth at 10 uM; assay type: functional; summary of the method: as §1
HT-29 [17] = test: Cytotoxicity against human HT-29 cells assessed as cellular growth at 10 uM; assay type: functional; summary of the method: as §1
SF-268 [18] = test: Cytotoxicity against human SF268 cells assessed as cellular growth at 10 uM; assay type: functional; summary of the method: as §1
SK-MEL-2 [19] = test: Cytotoxicity against human SK-MEL-2 cells assessed as cellular growth at 10 uM; assay type: functional; summary of the method: as §1
[20] = target: Telomerase reverse transcriptase (Homo sapiens) (UniProt O14746); test: Residual activity of human TERT in H1299 cells at 1 uM after 24 hrs by SEAP reporter gene assay
[21] = read-out: LC50 (the source's name)

Compound: Cc1ccc(C(=O)Nc2c(NC(=O)CN3CCN(C)CC3)ccc3c2C(=O)c2ccccc2C3=O)cc1
- Activity (SK-MEL-28): -57.56%
- Activity (786-0): 11.9%
- Activity (A498 [1]): 67.36%
- Activity (SN12C [2]): 63.31%
- Activity (TK-10 [3]): 101.93%
- Activity (PC-3): 84.75%
- Activity (BT-549): 91.88%
- Activity (T47D [4]): 52.62%
- LC50 (SR): > 100 µM
- TGI (SR): 4.65 µM
- GI50 (K562 [5]): 2.09 µM
- GI50 (RPMI-8226): 3.25 µM
- LC50 (50% cell kill) (RPMI-8226): > 100 µM
- TGI (RPMI-8226): > 100 µM
- TGI (EKVX): > 100 µM
- CC50 (EKVX; [21]): > 100 µM
- GI50 (HOP-62): > 100 µM
- LC50 (50% cell kill) (HOP-62): > 100 µM
- TGI (HOP-62): > 100 µM
- GI50 (HOP-92): 0.87 µM
- LC50 (concentration giving 50% cell kill) (HOP-92): > 100 µM
- TGI (HOP-92): 9.19 µM
- GI50 (NCI-H226): > 100 µM
- TGI (NCI-H226): > 100 µM
- CC50 (NCI-H226; [21]): > 100 µM
- GI50 (NCI-H23): > 100 µM
- LC50 (50% cell kill) (NCI-H23): > 100 µM
- TGI (NCI-H23): > 100 µM
- GI50 (NCI-H460): 3.36 µM
- LC50 (50% cell kill) (NCI-H460): > 100 µM
- TGI (NCI-H460): > 100 µM
- TGI (NCI-H522 [6]): > 100 µM
- CC50 (NCI-H522 [6]; [21]): > 100 µM
- TGI (A549): > 100 µM
- CC50 (A549; [21]): > 100 µM
- GI50 (COLO 205): 2.22 µM
- LC50 (COLO 205): > 100 µM
- TGI (COLO 205): 4.08 µM
- GI50 (HCC 2998): 3 µM
- TGI (HCC 2998): > 100 µM
- CC50 (HCC 2998; [21]): > 100 µM
- GI50 (HCT-15): 3.36 µM
- LC50 (HCT-15): > 100 µM
- TGI (HCT-15): > 100 µM
- GI50 (HT-29 [7]): 3.09 µM
- TGI (HT-29 [7]): > 100 µM
- CC50 (HT-29 [7]; [21]): > 100 µM
- LC50 (KM12): > 100 µM
- TGI (KM12): > 100 µM
- TGI (SW-620): > 100 µM
- CC50 (SW-620; [21]): > 100 µM
- TGI (SF-268 [8]): > 100 µM
- CC50 (SF-268 [8]; [21]): > 100 µM
- GI50 (SK-MEL-2 [9]): > 100 µM
- TGI (SK-MEL-2 [9]): > 100 µM
- CC50 (SK-MEL-2 [9]; [21]): > 100 µM
- GI50 (SK-MEL-5): 1.94 µM
- CC50 (SK-MEL-5; [21]): > 100 µM
- GI50 (IGROV-1): > 100 µM
- TGI (IGROV-1): > 100 µM
- CC50 (IGROV-1; [21]): > 100 µM
- GI50 (OVCAR-8): > 100 µM
- TGI (OVCAR-8): > 100 µM
- CC50 (OVCAR-8; [21]): > 100 µM
- TGI (NCI/ADR-RES): > 100 µM
- CC50 (NCI/ADR-RES; [21]): > 100 µM
- GI50 (SK-OV-3): > 100 µM
- TGI (SK-OV-3): > 100 µM
- CC50 (SK-OV-3; [21]): > 100 µM
- GI50 (A498 [10]): > 100 µM
- TGI (A498 [10]): > 100 µM
- CC50 (A498 [10]; [21]): > 100 µM
- TGI (SN12C [11]): > 100 µM
- CC50 (SN12C [11]; [21]): > 100 µM
- GI50 (TK-10 [12]): > 100 µM
- TGI (TK-10 [12]): > 100 µM
- CC50 (TK-10 [12]; [21]): > 100 µM
- TGI (UO-31): > 100 µM
- CC50 (UO-31; [21]): > 100 µM
- GI50 (MCF7): 3.13 µM
- TGI (MCF7): > 100 µM
- CC50 (MCF7; [21]): > 100 µM
- GI50 (MDA-MB-231): 3.3 µM
- TGI (MDA-MB-231): > 100 µM
- CC50 (MDA-MB-231; [21]): > 100 µM
- GI50 (T47D [13]): 2.62 µM
- CC50 (T47D [13]; [21]): > 100 µM
- inhibition [14]: inactive
- Activity (MOLT-4): 26.04%
- Activity (K562 [15]): -4.52%
- Activity (NCI-H522 [16]): 88.21%
- Activity (HT-29 [17]): 3.69%
- Activity (SF-268 [18]): 59.11%
- Activity (SK-MEL-2 [19]): 123.64%
- residual activity [20]: 78%

Compound: Cc1ccc(C(=O)Nc2ccc3c(c2NC(=O)c2ccc(C)cc2)C(=O)c2ccccc2C3=O)cc1
- Activity (SK-MEL-28): 99.46%
- Activity (786-0): 116.17%
- Activity (A498 [1]): 124.08%
- Activity (SN12C [2]): 98.59%
- Activity (TK-10 [3]): 124.91%
- Activity (PC-3): 82.91%
- Activity (BT-549): 95.39%
- Activity (T47D [4]): 100%
- inhibition [14]: inactive
- Activity (MOLT-4): 89.63%
- Activity (K562 [15]): 107.54%
- Activity (NCI-H522 [16]): 72.05%
- Activity (HT-29 [17]): 99.39%
- Activity (SF-268 [18]): 98.91%
- Activity (SK-MEL-2 [19]): 100.65%
- residual activity [20]: 108%
